Laboratory results: ChEMBL document CHEMBL3272167, “Antimalarials. 3. 1,2,4-Triazines” (J Med Chem, 1976)
Activity calls are given as the source filed them. No cut-off for these calls is given here.

Tests used:
Mus musculus [1] = experiment: Toxicity in trophozoite Plasmodium berghei infected in sc dosed mouse administered as single dose 72 hrs after parasite infection; format: organism-based; details: in vivo
How it was run: (§1)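 Mice were infected with P. berghei trophozoites and given one subcutaneous dose of test compound 72 h later, up to a maximum of 640 mg/kg. Mean survival time of treated mice was compared with untreated controls. A 2.5-day prolongation counted as significant, and activity required a mean survival of at least 12 days. Cure meant 60-day survival without parasitemia.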

Plasmodium berghei [2] = experiment: Antimalarial activity against trophozoite Plasmodium berghei infected in mouse assessed as increase in mean survival time administered as single dose 72 hrs after parasite infection; format: functional, organism-based; how it was run: as §1
Plasmodium berghei [3] = experiment: Antimalarial activity against trophozoite Plasmodium berghei infected in mouse assessed as increase in mean survival time at 640 mg/kg, sc administered as single dose 72 hrs after parasite infection; format: functional; details: route subcutaneous
How it was run: (§2)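 Mice were infected with P. berghei trophozoites and given one subcutaneous dose of test compound 72 h later. The read-out was the increase in mean survival time of treated over control animals (MSTT vs MSTC); prolongation of 2.5 days was taken as significant, and a 12-day minimum mean survival was required for activity. Survivors at 60 days without parasitemia counted as cured. The maximum dose was 640 mg/kg.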

Plasmodium berghei [4] = experiment: Antimalarial activity against trophozoite Plasmodium berghei infected in mouse assessed as increase in mean survival time at 320 mg/kg, sc administered as single dose 72 hrs after parasite infection; format: functional; details: route subcutaneous; how it was run: as §2
Plasmodium gallinaceum [5] = experiment: Antimalarial activity against Plasmodium gallinaceum infected in chick assessed as increase in mean survival time at 320 mg/kg, sc administered as single dose 72 hrs after parasite infection; details: route subcutaneous
Plasmodium berghei [6] = experiment: Antimalarial activity against trophozoite Plasmodium berghei infected in mouse assessed as increase in mean survival time at 160 mg/kg, sc administered as single dose 72 hrs after parasite infection; format: functional; details: route subcutaneous; how it was run: as §2
Plasmodium berghei [7] = experiment: Antimalarial activity against trophozoite Plasmodium berghei infected in mouse assessed as increase in mean survival time at 40 mg/kg, sc administered as single dose 72 hrs after parasite infection; format: functional; details: route subcutaneous; how it was run: as §2
Plasmodium berghei [8] = experiment: Antimalarial activity against trophozoite Plasmodium berghei infected in mouse assessed as increase in mean survival time at 20 mg/kg, sc administered as single dose 72 hrs after parasite infection; format: functional; details: route subcutaneous; how it was run: as §2
Plasmodium gallinaceum [9] = experiment: Antimalarial activity against Plasmodium gallinaceum infected in chick assessed as increase in mean survival time at 240 mg/kg, sc administered as single dose 72 hrs after parasite infection; details: route subcutaneous
Plasmodium gallinaceum [10] = experiment: Antimalarial activity against Plasmodium gallinaceum infected in chick assessed as increase in mean survival time at 480 mg/kg, sc administered as single dose 72 hrs after parasite infection; details: route subcutaneous
Gallus gallus (chicken) [11] = experiment: Toxicity in Plasmodium gallinaceum infected in chick at 480 mg/kg, sc administered as single dose 72 hrs after parasite infection; details: in vivo
Plasmodium gallinaceum [12] = experiment: Antimalarial activity against Plasmodium gallinaceum infected in chick assessed as increase in mean survival time at 640 mg/kg, sc administered as single dose 72 hrs after parasite infection; details: route subcutaneous
Plasmodium berghei [13] = experiment: Antimalarial activity against trophozoite Plasmodium berghei infected in mouse assessed as increase in mean survival time at 80 mg/kg, sc administered as single dose 72 hrs after parasite infection; format: functional; details: route subcutaneous; how it was run: as §2
Plasmodium berghei [14] = experiment: Antimalarial activity against trophozoite Plasmodium berghei infected in mouse assessed as increase in mean survival time at 10 mg/kg, sc administered as single dose 72 hrs after parasite infection; format: functional; details: route subcutaneous; how it was run: as §2
Mus musculus [15] = experiment: Toxicity in trophozoite Plasmodium berghei infected in mouse at 640 mg/kg, sc administered as single dose 72 hrs after parasite infection; format: organism-based; set-up: dose 640 mg/kg, route subcutaneous; details: in vivo; how it was run: as §1
Gallus gallus (chicken) [16] = experiment: Toxicity in Plasmodium gallinaceum infected in chick at 640 mg/kg, sc administered as single dose 72 hrs after parasite infection; details: in vivo
Plasmodium gallinaceum [17] = experiment: Antimalarial activity against Plasmodium gallinaceum infected in chick assessed as increase in mean survival time at 80 mg/kg, sc administered as single dose 72 hrs after parasite infection; details: route subcutaneous
Plasmodium gallinaceum [18] = experiment: Antimalarial activity against Plasmodium gallinaceum infected in chick assessed as increase in mean survival time at 160 mg/kg, sc administered as single dose 72 hrs after parasite infection; details: route subcutaneous

## CS(=O)(=O)c1ccc(-c2nnc(N)nc2N)cc1
Mus musculus [1]
  Activity: Toxic

## COc1ccc(-c2nnc(/N=C/N(C)C)nc2/N=C/N(C)C)cc1OC
Plasmodium berghei [2]
  Activity: inactive

## Cc1n[nH]c(=S)[nH]c1=O
Mus musculus [1]
  Activity: Toxic

## COc1ccc(-c2nnc(NC(=O)Nc3ccccc3)nc2N)cc1OC
Plasmodium berghei [2]
  Activity: inactive

## COc1ccc(-c2nnc(N)nc2N)cc1OC
Plasmodium berghei [3]
  MST: 11.7 days
Plasmodium berghei [4]
  MST: 10.1 days
Plasmodium gallinaceum [5]
  T/C: 7

## Nc1nnc(-c2ccc(C(F)(F)F)cc2)c(N)n1
Plasmodium berghei [3]
  T/C: 0
Plasmodium berghei [6]
  T/C: 0
Plasmodium berghei [7]
  T/C: 12.8
Plasmodium berghei [8]
  T/C: 12.8
Plasmodium gallinaceum [9]
  T/C: 6.4
Plasmodium gallinaceum [10]
  T/C: 9.9
Plasmodium berghei [4]
  T/C: 0
Gallus gallus (chicken) [11]
  Activity: Toxic
Plasmodium gallinaceum [12]
  T/C: 9.9
Plasmodium berghei [13]
  T/C: 0
Plasmodium berghei [14]
  T/C: 6.8
Mus musculus [15]
  Activity: Toxic

## Cc1ccc(-c2nnc(N)nc2N)cc1C
Plasmodium berghei [3]
  MST: 4.9 days

## CSc1nnc(C)c(SC)n1
Mus musculus [1]
  Activity: Toxic

## Cc1nnc(S)nc1S
Plasmodium gallinaceum [12]
  T/C: 4.4
Gallus gallus (chicken) [16]
  Activity: Toxic
Mus musculus [1]
  Activity: Toxic

## Nc1nnc(-c2ccc3c(c2)OCO3)c(N)n1
Plasmodium gallinaceum [17]
  T/C: 1.7
Plasmodium berghei [3]
  T/C: 15.4
Plasmodium berghei [6]
  T/C: 7.1
Plasmodium berghei [4]
  T/C: 12.2
Plasmodium gallinaceum [18]
  T/C: 3.2
Plasmodium gallinaceum [5]
  T/C: 3.2

## N#C/C(=N/NC(=N)N)c1cccs1.O=[N+]([O-])O
Mus musculus [1]
  Activity: Toxic

## Nc1nnc(-c2cccc(C(F)(F)F)c2)c(N)n1
Plasmodium berghei [3]
  MST: 4.6 days
Plasmodium gallinaceum [9]
  T/C: 2.2
Plasmodium gallinaceum [5]
  T/C: 1.5

## CN(C)/C=N/c1nnc(-c2ccc3c(c2)OCO3)c(/N=C/N(C)C)n1
Plasmodium berghei [3]
  MST: 5.9 days
Plasmodium berghei [2]
  Activity: inactive
Plasmodium gallinaceum [10]
  T/C: 1.5

## Cc1ccc(S(=O)(=O)NC(=O)Nc2nnc(-c3ccc4c(c3)OCO4)c(N)n2)cc1
Plasmodium berghei [2]
  Activity: inactive

## Nc1nnc(-c2ccccc2)c(-c2ccccc2)n1
Mus musculus [1]
  Activity: Toxic

## Cc1ccc(-c2nnc(N)nc2N)cc1Cl
Plasmodium berghei [3]
  T/C: 9.9

## Cc1nnc(N)nc1C
Plasmodium berghei [3]
  MST: 4.2 days
Plasmodium berghei [2]
  Activity: inactive
